The source made the active and inactive calls. The rule behind the calls is not given here.
What was measured:
HCT-116 = assay: Antiproliferative activity against human HCT116 cells incubated for 72 hrs by CCK8 assay; type: functional, cell-based
Method in brief: (§1)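 HCT116, MCF-7 and A549 human cancer cell lines; antiproliferative activity read out by CCK8 assay. Evodiamine derivatives and camptothecin served as positive controls.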

A549 = assay: Antiproliferative activity against human A549 cells incubated for 72 hrs by CCK8 assay; type: functional, cell-based; method in brief: as §1
MCF7 = assay: Antiproliferative activity against human MCF7 cells incubated for 72 hrs by CCK8 assay; type: functional, cell-based; method in brief: as §1
[1] = Inhibition of porcine brain tubulin polymerization measured at 1 min interval for 15 to 30 mins by spectrophotometric method; design: species or system Sus scrofa
[2] = molecular target: T1, DNA topoisomerase II (Homo sapiens) (UniProt P11388+Q02880); assay: Inhibition of Top2 (unknown origin) at 50 uM using supercoiled pBR322 plasmid DNA as substrate incubated for 30 mins by PI staining based agarose gel electrophoresis analysis; type: protein assay
[3] = molecular target: T2, DNA topoisomerase 1 (Homo sapiens) (UniProt P11387); assay: Inhibition of Top1 (unknown origin) at 125 uM using supercoiled pBR322 plasmid DNA as substrate incubated for 15 mins by PI staining based agarose gel electrophoresis analysis
T2 sequence (whole entry): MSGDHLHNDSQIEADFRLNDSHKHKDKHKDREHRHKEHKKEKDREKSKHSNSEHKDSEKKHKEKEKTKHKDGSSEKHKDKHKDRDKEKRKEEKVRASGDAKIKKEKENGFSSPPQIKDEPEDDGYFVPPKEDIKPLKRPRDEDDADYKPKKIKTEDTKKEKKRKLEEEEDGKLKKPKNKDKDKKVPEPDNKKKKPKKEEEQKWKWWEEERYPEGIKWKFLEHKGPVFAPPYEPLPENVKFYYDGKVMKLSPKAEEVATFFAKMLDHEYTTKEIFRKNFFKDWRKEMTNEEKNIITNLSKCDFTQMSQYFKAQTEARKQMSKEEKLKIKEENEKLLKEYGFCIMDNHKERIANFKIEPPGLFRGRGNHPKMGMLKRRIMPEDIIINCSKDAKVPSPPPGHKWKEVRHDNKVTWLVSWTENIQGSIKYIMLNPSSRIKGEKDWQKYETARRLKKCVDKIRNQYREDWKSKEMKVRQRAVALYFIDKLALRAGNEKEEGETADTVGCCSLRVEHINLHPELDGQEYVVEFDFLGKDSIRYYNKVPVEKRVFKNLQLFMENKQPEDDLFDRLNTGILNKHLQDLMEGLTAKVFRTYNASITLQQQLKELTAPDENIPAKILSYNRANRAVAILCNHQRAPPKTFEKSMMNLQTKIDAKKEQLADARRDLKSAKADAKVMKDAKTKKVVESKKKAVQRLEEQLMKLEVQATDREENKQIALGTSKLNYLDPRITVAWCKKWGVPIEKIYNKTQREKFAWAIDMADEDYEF
Method in brief: (§2)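 Top1 inhibition tested at 500, 250 and 125 μM, and over 27.9 to 250 μM for selected compounds.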

[4] = molecular target: T2, DNA topoisomerase 1 (Homo sapiens); assay: Inhibition of Top1 (unknown origin) at 500 uM using supercoiled pBR322 plasmid DNA as substrate incubated for 15 mins by PI staining based agarose gel electrophoresis analysis; method in brief: as §2
[5] = Drug metabolism in human HCT116 cells assessed as 3-Fluoro-10-hydroxy-14-methyl-8,13,13b,14-tetrahydro-7H-indolo[2',3':3,4]pyrido[2,1-b]quinazolin-5-one release by measuring retention time incubated for 8 hrs by UPLC-QTOF/MS analysis; type: ADME, cell-based; settings: hct-116, 8 h
Method in brief: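 Compounds incubated with HCT116 cells; culture media analysed by HPLC after 8, 48 and 72 h. Relative release rate taken from relative peak areas; parent and product identified by retention time.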

[6] = Metabolic stability in mouse liver microsomes assessed as half life at 1 uM preincubated with compound followed by NADPH addition measured upto 45 mins by LC-MS/MS analysis; type: ADME, Microsome
Method in brief: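 In vitro stability in liver microsomes; terminal half-life determined.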

[7] = molecular target: T1, DNA topoisomerase II (Homo sapiens); assay: Inhibition of Top2 (unknown origin) using supercoiled pBR322 plasmid as substrate incubated for 30 mins by PI staining based agarose gel electrophoresis analysis; type: protein assay
[8] = Homo sapiens, HCT-116, 72 h, read-out: IC50
[9] = Homo sapiens, A549, 72 h, read-out: IC50
[10] = Homo sapiens, MCF7, 72 h, read-out: IC50

| SMILES | IC50 (HCT-116; [8]) [nM] | IC50 (A549; [9]) [nM] | IC50 (MCF7; [10]) [nM] | inhibition [4] | also measured |
| --- | --- | --- | --- | --- | --- |
| CN1c2ccc(F)cc2C(=O)N2CCc3c(n(C(=O)OC(C)(C)C)c4ccc(OCc5ccc(B6OC(C)(C)C(C)(C)O6)cc5)cc34)C21 (configuration not stated) | 2170 | 2230 | 7850 | – | – |
| CN1c2ccccc2C(=O)N2CCc3c([nH]c4ccc(OC(=O)OCc5ccc(B(O)O)cc5)cc34)C21 (configuration not stated) | 52 | 130 | 140 | Active | IC50 [1]: 25700 nM; inhibition [2]: Active; inhibition [3]: Active |
| CC(=O)Oc1ccc(CCl)cc1 | – | – | – | – | IC50 (HCT-116; hct-116): Not Active; IC50 (A549; a549): Not Active; IC50 (MCF7; mcf7): Not Active |
| CN1c2ccccc2C(=O)N2CCc3c([nH]c4ccc(O)cc34)C21 (configuration not stated) | 55 | 84 | 270 | Active | – |
| CN1c2ccccc2C(=O)N2CCc3c([nH]c4ccc(B5OC(C)(C)C(C)(C)O5)cc34)C21 (configuration not stated) | 220 | 170 | 390 | – | – |
| CN1c2ccc(F)cc2C(=O)N2CCc3c([nH]c4ccc(O)cc34)C21 (configuration not stated) | 27 | 29 | 31 | Active | Retention_time [5]: 7.3 min; half-life at 1 µM [6]: 3.69 min |
| CN1c2ccccc2C(=O)N2CCc3c([nH]c4ccc(B(O)O)cc34)C21 (configuration not stated) | 69 | 100 | 160 | Active | – |
| CN1c2ccccc2C(=O)N2CCc3c(n(C(=O)OC(C)(C)C)c4ccc(OCc5ccc(B6OC(C)(C)C(C)(C)O6)cc5)cc34)C21 (configuration not stated) | 4180 | 3440 | 4130 | – | – |
| CN1c2ccc(F)cc2C(=O)N2CCc3c([nH]c4ccc(OCc5ccc(B(O)O)cc5)cc34)C21 (configuration not stated) | 83 | 73 | 59 | Active | inhibition [3]: Active; inhibition [7]: Active |
| CN1c2ccccc2C(=O)N2CCc3c([nH]c4ccc(OCc5ccc(B6OC(C)(C)C(C)(C)O6)cc5)cc34)C21 (configuration not stated) | 100 | 390 | 160 | – | – |

Source: ChEMBL document CHEMBL4602706, “Natural Product Evodiamine with Borate Trigger Unit: Discovery of Potent Antitumor Agents against Colon Cancer” (ACS Med Chem Lett, 2020)
